The values below come from article PMC10975593 (ACS Omega, 2024).

For test [1], the system named is Staphylococcus aureus. Kind of test: Disc diffusion antimicrobial test. The settings on record: 24 h; for zone of inhibition at 100 µg/mL: Staphylococcus aureus, read-out: zone of inhibition (diameter of inhibition). The class given is cell-based. In outline: (§1)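 Disc diffusion on nutrient agar, test compound at 100 μg/mL with DMSO as solvent. Plates incubated at 37 °C for 24 h after inoculation, then zone of inhibition measured and compared with standards. Controls were DMSO, amoxicillin, ciprofloxacin and tetracycline.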
A general note: Agar diffusion results depend on both activity and mobility in agar.

Test [2] has as its system A549 cancer cell line. Kind of test: MTT assay. The class given is cell-based. The settings on record: for IC50 / inhibition at 100 µM: Homo sapiens, A549, 72 h; for inhibition at 100 µM: read-out: experimental % of inhibition on A549 cancer cell line. In a few lines:
(§2)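 A549 in DMEM and MCF-7 in RPMI, each with 10% heat-inactivated FBS, 1% penicillin/streptomycin and 2 mmol/L glutamine at 37 °C, 5% CO2. Seeded at 2000 (A549) or 10,000 (MCF-7) cells/well and attached 24 h. Then 72 h with test compound at varying concentrations. MTT (5 mg/mL stock) added for 4 h at 37 °C, formazan dissolved in DMSO, absorbance read at 450/540 nm. Triplicates in three separate experiments.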
In general terms: Tetrazolium dyes change colour on reduction, which living cells bring about.

Test [3] concerns A549 cancer cell line. The following applies: cited from earlier work.
In test [4] the test system is MCF-7 cancer cell line. Briefly: MTT assay. Format: cell-based. In outline: as §2
The target in test [5] is PI3Kγ enzyme (Homo sapiens, UniProt P48736). Briefly: Adapta universal kinase assay, anti-PI3Kγ activity. The class given is biochemical. In a few lines: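 Adapta ADP-detection TR-FRET immunoassay with test compound at 100 μM. The kinase reaction runs 60 min. It is then stopped by a detection solution of EDTA, europium-labelled anti-ADP antibody and Alexa Fluor 647-labelled ADP tracer. ADP formed displaces the tracer and lowers the TR-FRET signal. ADP formation is calculated from the emission ratio.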
Sequence of PI3Kγ enzyme (P48736 whole entry): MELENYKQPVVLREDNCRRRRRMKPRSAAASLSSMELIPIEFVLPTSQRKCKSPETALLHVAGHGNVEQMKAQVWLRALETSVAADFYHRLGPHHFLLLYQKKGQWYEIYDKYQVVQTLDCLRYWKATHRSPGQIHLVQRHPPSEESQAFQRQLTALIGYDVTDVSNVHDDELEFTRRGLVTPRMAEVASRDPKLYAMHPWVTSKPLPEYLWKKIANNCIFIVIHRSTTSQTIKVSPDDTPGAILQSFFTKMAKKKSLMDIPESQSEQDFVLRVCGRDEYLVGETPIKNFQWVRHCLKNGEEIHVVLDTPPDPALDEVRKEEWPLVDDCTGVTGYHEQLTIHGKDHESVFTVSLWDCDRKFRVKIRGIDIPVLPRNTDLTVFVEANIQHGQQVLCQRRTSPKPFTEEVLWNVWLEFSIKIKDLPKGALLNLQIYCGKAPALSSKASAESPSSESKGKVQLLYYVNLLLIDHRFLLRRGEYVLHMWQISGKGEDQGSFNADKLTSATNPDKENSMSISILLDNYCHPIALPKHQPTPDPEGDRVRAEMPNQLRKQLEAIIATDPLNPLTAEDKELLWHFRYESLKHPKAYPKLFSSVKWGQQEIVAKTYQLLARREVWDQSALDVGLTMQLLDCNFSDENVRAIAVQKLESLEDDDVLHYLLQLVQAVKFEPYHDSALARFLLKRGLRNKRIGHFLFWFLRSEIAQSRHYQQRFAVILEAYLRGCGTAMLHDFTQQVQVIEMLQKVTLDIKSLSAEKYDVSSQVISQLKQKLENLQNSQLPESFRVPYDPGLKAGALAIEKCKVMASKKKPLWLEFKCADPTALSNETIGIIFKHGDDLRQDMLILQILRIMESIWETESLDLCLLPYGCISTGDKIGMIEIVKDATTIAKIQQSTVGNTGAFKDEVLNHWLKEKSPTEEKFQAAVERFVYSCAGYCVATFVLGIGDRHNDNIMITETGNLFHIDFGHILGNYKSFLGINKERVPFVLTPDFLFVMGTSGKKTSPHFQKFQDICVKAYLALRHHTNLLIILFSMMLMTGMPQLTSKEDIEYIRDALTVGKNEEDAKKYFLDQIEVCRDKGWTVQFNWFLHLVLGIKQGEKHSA

For test [6], the system named is Escherichia coli. Kind of test: Disc diffusion antimicrobial test. Format: cell-based. The following applies: 24 h; for zone of inhibition at 100 µg/mL: Escherichia coli, read-out: zone of inhibition (diameter of inhibition). In a few lines: as §1
Test [7] concerns Fibro cell line. Kind of test: % inhibition on normal cell line. The class given is cell-based. The following applies: for inhibition at 10 µM: read-out: %inhibition at 10 μM; for inhibition at 100 µM: read-out: %inhibition at 100 μM.
The mark [8] stands for this setting: read-out: % of inhibition (mean) against PI3Kγ enzyme.
Where [9] appears, read: read-out: % of inhibition against PI3Kγ enzyme, point 1.
[10] abbreviates: read-out: % of inhibition against PI3Kγ enzyme, point 2.

Like-named read-outs stand apart in the source and are kept apart here.

For the compound `CC1(C)S[C@@H]2[C@H](NC(=O)[C@H](N)c3ccc(O)cc3)C(=O)N2[C@H]1C(=O)O` [Amoxicillin, reference compound], the zone of inhibition at 100 µg/mL in test [1] came out at 22 mm.
In the case of `COc1cccc2c1C(=O)c1c(O)c3c(c(O)c1C2=O)C[C@@](O)(C(=O)CO)C[C@@H]3O[C@H]1C[C@H](N)[C@H](O)[C@H](C)O1` [Doxorubicin, reference compound], in test [2], half-maximal inhibition (IC50) required 16.6 µM and the inhibition at 100 µM was 82.2%. The IC50 in test [3] (read-out: reported IC50 against A549) is 0.071 µM.
Consider `CN(C)C1CCN(C(=O)c2ccc(NC(=O)Nc3ccc(-c4nc(N5CCOCC5)nc(N5CCOCC5)n4)cc3)cc2)CC1` [Gedatolisib, reference compound], for which the IC50 in test [2] was 16.5 µM; in test [4] (Homo sapiens, MCF7, 72 h), 13.1 µM; in test [3] (read-out: reported IC50), 9.05 µM.
With `O=C(CNC1CCCCC1)Nc1nc2ccccc2s1` [OMS1, N-(1,3-benzothiazol-2-yl)-2-(cyclohexylamino)acetamide], the inhibition at 100 µM amounted to 47% in test [5] (setting [8]); 54% in test [5] (setting [9]); 40% in test [5] (setting [10]); 1.72% in test [2]; 13% in test [7]. Further, the figures for the zone of inhibition at 100 µg/mL in test [1] and in test [6] were 22 mm and 0 mm, respectively. For the same compound, the inhibition at 10 µM in test [7] came to 0.85%.
As to `O=C(CNc1ccc(F)cc1)Nc1nc2ccccc2s1` [OMS3, N-(1,3-benzothiazol-2-yl)-2-(4-fluoroanilino)acetamide], the inhibition at 100 µM worked out at 24% in test [5] (setting [8]); 20% in test [5] (setting [9]); 28% in test [5] (setting [10]); 2.8% in test [2]; 63.8% in test [7]. In addition, the zone of inhibition at 100 µg/mL in test [1] worked out at 15 mm; in test [6], 0 mm. Further, the inhibition at 10 µM in test [7] is 10.3%.
As to `O=C(CNc1ccc(I)cc1)Nc1nc2ccccc2s1` [OMS4, N-(1,3-benzothiazol-2-yl)-2-(4-iodoanilino)acetamide], the inhibition at 100 µM in test [5] (setting [8]) was 0%; in test [5] (setting [9]) it was 0%; in test [5] (setting [10]), 0%; in test [2], -2.32%; in test [7] it was 27.6%. For the same compound, the zone of inhibition at 100 µg/mL in test [1] was 10 mm; in test [6], 0 mm. Besides, the inhibition at 10 µM in test [7] is 1.32%.
In the case of `NS(=O)(=O)c1ccc(NCC(=O)Nc2nc3ccccc3s2)cc1` [OMS6, N-(1,3-benzothiazol-2-yl)-2-(4-sulfamoylanilino)acetamide], the inhibition at 100 µM in test [5] (setting [8]) was determined as 13%; in test [5] (setting [9]), 3%; in test [5] (setting [10]) it was 22%; in test [2], 39.6%; in test [7], 62.7%. Besides, the zone of inhibition at 100 µg/mL in test [1] and in test [6] was 0 mm each time. In addition, in test [7], the inhibition at 10 µM is 1.52%.
For `N=C(N)NS(=O)(=O)c1ccc(NCC(=O)Nc2nc3ccccc3s2)cc1` [OMS7, N-(1,3-benzothiazol-2-yl)-2-[4-(carbamimidoylsulfamoyl)anilino]acetamide], the inhibition at 100 µM in test [5] (setting [8]) is 25%; in test [5] (setting [9]), 29%; in test [5] (setting [10]), 22%; in test [2], -3.59%; in test [7] it was 16.4%. Also, the zone of inhibition at 100 µg/mL in test [1] and in test [6] was 0 mm in each case. Moreover, the inhibition at 10 µM in test [7] turned out to be 1.88%.
In the case of `O=C(CNc1ccc(S(=O)(=O)Nc2ccccn2)cc1)Nc1nc2ccccc2s1` [OMS8, N-(1,3-benzothiazol-2-yl)-2-{4-[(pyridine-2-yl)sulfamoyl]anilino}acetamide], the inhibition at 100 µM in test [5] (setting [8]) is 0%; in test [5] (setting [9]) it was 0%; in test [5] (setting [10]) it was 0%; in test [2], 11.2%; in test [7], 43.3%. Also, the zone of inhibition at 100 µg/mL in test [1] and in test [6] was 0 mm each time. Moreover, in test [7], the inhibition at 10 µM worked out at 8.62%.
For the compound `O=C(CN1CCOCC1)Nc1nc2ccccc2s1` [OMS9, N-(1,3-benzothiazol-2-yl)-2-(morpholin-4-yl)acetamide], the inhibition at 100 µM amounted to 2% in test [5] (setting [8]); 0% in test [5] (setting [9]); 3% in test [5] (setting [10]); 17.2% in test [2]; 3.11% in test [7]. The zone of inhibition at 100 µg/mL in test [1] and in test [6] was 0 mm each time. Also, in test [7], the inhibition at 10 µM turned out to be 11.8%.
For `O=C(CN1CCN(c2cccc(O)c2)CC1)Nc1nc2ccccc2s1` [OMS10, N-(1,3-benzothiazol-2-yl)-2-[4-(3-hydroxyphenyl)piperazin-1-yl]acetamide], the inhibition at 100 µM was 2% in test [5] (setting [8]); 3% in test [5] (setting [9]); 0% in test [5] (setting [10]); 38.1% in test [2]; 44.1% in test [7]. For the same compound, the zone of inhibition at 100 µg/mL amounted to 11 mm in test [1] and 0 mm in test [6]. In addition, the inhibition at 10 µM in test [7] was found to be 15.9%.
In the case of `O=C(CN1CCN(c2ccc([N+](=O)[O-])cc2)CC1)Nc1nc2ccccc2s1` [OMS11, N-(1,3-benzothiazol-2-yl)-2-[4-(4-nitrophenyl)piperazin-1-yl]acetamide], the inhibition at 100 µM in test [5] (setting [8]) amounted to 3%; in test [5] (setting [9]), 6%; in test [5] (setting [10]), 0%; in test [2], 22%; in test [7], 19.2%. Moreover, the zone of inhibition at 100 µg/mL in test [1] and in test [6] was 0 mm each time. In addition, the inhibition at 10 µM in test [7] stood at 21.3%.
For `O=C(CN1CCN(c2ccccc2O)CC1)Nc1nc2ccccc2s1` [OMS12, N-(1,3-benzothiazol-2-yl)-2-[4-(2-hydroxyphenyl)piperazin-1-yl]acetamide], the inhibition at 100 µM amounted to 16% in test [5] (setting [8]); 28% in test [5] (setting [9]); 4% in test [5] (setting [10]); 48.5% in test [2]; 22.2% in test [7]. For the same compound, the figures for the zone of inhibition at 100 µg/mL in test [1] and in test [6] were 20 mm and 0 mm, respectively. Moreover, the inhibition at 10 µM in test [7] was 24.3%.
For the compound `O=C(CN1CCN(c2ccccn2)CC1)Nc1nc2ccccc2s1` [OMS13, N-(1,3-benzothiazol-2-yl)-2-[4-(pyridin-2-yl)piperazin-1-yl]acetamide], the inhibition at 100 µM in test [5] (setting [8]) is 3%; in test [5] (setting [9]) it was -2%; in test [5] (setting [10]), 8%; in test [2] it was 26.9%; in test [7], 13.8%. In addition, the zone of inhibition at 100 µg/mL in test [1] and in test [6] was 0 mm in each case. In test [7], the inhibition at 10 µM came to 21.1%.
Take `O=C(CN1CCN(CC(=O)Nc2nc3ccccc3s2)CC1)Nc1nc2ccccc2s1` [OMS16, 2,2′-(piperazine-1,4-diyl)bis(N-(benzo[d]thiazol-2-yl)acetamide)]: the inhibition at 100 µM in test [5] (setting [8]) came out at 1%; in test [5] (setting [9]), 2%; in test [5] (setting [10]), 0%; in test [2] it was 56.6%; in test [7], 70.1%. For the same compound, the zone of inhibition at 100 µg/mL in test [1] and in test [6] was 0 mm each time. Besides, in test [7], the inhibition at 10 µM amounted to 53.8%.
For the compound `CNC(=O)c1cc(Oc2ccc(NC(=O)Nc3ccc(Cl)c(C(F)(F)F)c3)cc2)ccn1` [Sorafenib, reference compound], in test [7], the inhibition at 10 µM turned out to be 10.7% and the inhibition at 100 µM amounted to 26.3%.
As for “N-(benzo[d]thiazol-2-yl)-2-(4-(2-oxo-2-(piperazin-1-yl)ethyl)piperazin-1-yl)acetamide [OMS15]”, in test [5] (100 μM), the “% of inhibition against PI3Kγ enzyme, point 1” value stood at 0% and the “% of inhibition against PI3Kγ enzyme, point 2” value is given as 0%. For the same compound, the “% of inhibition (mean) against PI3Kγ enzyme” value in test [5] (100 μM, mean of 2 trials) is recorded as 0%. Besides, the “experimental % of inhibition on A549 cancer cell line” value in test [2] (100 μM, 72 h, MTT) came out at 56.69%. Further, the “experimental % of inhibition on MCF-7 cancer cell line” value in test [4] (100 μM, 72 h, MTT) is listed as “–23.63%”. Besides, the “zone of inhibition (diameter of inhibition)” value in test [1] (disc diffusion, 100 μg/mL, S. aureus) stood at 0 mm. Further, the “zone of inhibition (diameter of inhibition)” value in test [6] (disc diffusion, 100 μg/mL, E. coli) is recorded as 0 mm. The “%inhibition at 10 μM” value in test [7] (Fibro cell line (normal), 10 μM) stood at 34.8%. The “%inhibition at 100 μM” value in test [7] (Fibro cell line (normal), 100 μM) was 70%.

In general, zone of inhibition refers to the extent of the growth-free halo in a diffusion test. One may read the IC50 as the concentration that gives 50% inhibition. The term inhibition denotes the relative decrease from the control value, in per cent. What is called %inhibition is the change of the read-out against control, counted positive when it falls. Low readings indicate a response near the control, high ones a response far below the control.
